Screening results (PubChem)
ZTA counter – blocks Epstein-Barr virus ZTA, an EBNA-1 counter-screen; ZTA-DNA binding, fluorescence polarization; 320,000 compounds, 0.15% hits; P03206; inhibition, % at 11 µM; AID 2234; in the data active = inhibition above about 33%
Target sequence (P03206 whole entry, looked up): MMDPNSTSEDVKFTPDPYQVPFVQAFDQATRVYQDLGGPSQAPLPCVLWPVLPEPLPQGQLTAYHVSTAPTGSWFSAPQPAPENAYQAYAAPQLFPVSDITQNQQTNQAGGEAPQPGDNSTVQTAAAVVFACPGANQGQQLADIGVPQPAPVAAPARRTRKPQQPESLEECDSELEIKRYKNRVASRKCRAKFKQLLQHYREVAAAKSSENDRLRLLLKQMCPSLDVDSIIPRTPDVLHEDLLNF
EBNA-1 inh – blocks EBNA-1 binding to DNA; EBNA-1 DNA binding, fluorescence polarization; inhibition, % at 14.8 µM; 300,000 compounds, 0.34% hits; AID 1950; in the data active = inhibition above about 28%
Apaf-1 inh – human Apaf-1 inhibition | O14727 | inhibition, % at 20 µM | reconstituted apoptosome caspase-3 activity, DEVD-Rh110 fluorescence | 330,000 compounds, 0.71% hits | AID 489030; active = inhibition of at least 40% at 20 µM;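 note: plate controls were DMSO wells for no effect and DEVD-CHO caspase inhibitor wells for full effect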
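System: reconstituted apoptosome with Apaf-1, cytochrome c, caspase-9, procaspase-3, dATP; Signal: Rh110 fluorescence intensity; Schedule: 30 min compound preincubation, 50 min activation, room temperature; Reagent: cytochrome c trigger plus (Z-DEVD)2-Rh110 caspase-3 substrate.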
PREPL inhibitor – inhibits the human prolyl oligopeptidase-like enzyme; recombinant PREPL, fluorescence polarization activity-based probe; Q4J6C6; inhibition, % at 5.96 µM; 320,000 compounds, 0.68% hits; in the data active = inhibition above about 43%;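 note: 0% = enzyme with DMSO and 100% = wells lacking enzyme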
UBC13 polyUb – inhibitors of human UBC13 polyubiquitin chain formation. TR-FRET. inhibition, % at 20 µM. 330,000 compounds, 0.47% hits; in the data active = inhibition above about 45%, passing the limit was not always enough; inconclusive = no clear call, values can overlap the other calls
Casp3 counter – inhibits human caspase-3 in UBC13 counter-screen; shares compounds with UBC13 polyUb; Recombinant caspase-3, Caspase-Glo 3/7 luminescence, 60 min; inhibition, % at 20 µM; 1,400 compounds, 4% hits; AID 488856;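 active = mean inhibition across replicates above about 26%, limit read from the data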;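 note: plate controls were DMSO with caspase-3 for no effect and DMSO wells lacking enzyme for full effect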
Target sequence (P42574 whole entry, looked up): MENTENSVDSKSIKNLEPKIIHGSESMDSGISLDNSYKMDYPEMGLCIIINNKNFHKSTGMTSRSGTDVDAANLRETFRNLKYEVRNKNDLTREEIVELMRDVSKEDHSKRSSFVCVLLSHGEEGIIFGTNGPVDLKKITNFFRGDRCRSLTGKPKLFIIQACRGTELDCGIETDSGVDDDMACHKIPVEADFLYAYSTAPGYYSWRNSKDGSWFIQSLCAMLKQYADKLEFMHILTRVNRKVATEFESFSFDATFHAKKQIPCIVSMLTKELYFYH
UBC13 confirm – human UBC13 polyubiquitin inhibition, confirmed. shares compounds with UBC13 polyUb. UBC13 polyubiquitination, TR-FRET, biochemical. inhibition, % at 10 µM. 1,400 compounds, 68% hits; in the data active = inhibition above about 45%; inconclusive = no clear call, values can overlap the other calls
* = called active by the depositor; ? = inconclusive; / = not tested or not shown. An excerpt weighted towards active compounds, which were near 1.7% of everything screened.

SMILES | ZTA counter | EBNA-1 inh | Apaf-1 inh | PREPL inhibitor | UBC13 polyUb | Casp3 counter | UBC13 confirm
CCNC(=S)N=Nc1c(O)[nH]c2ccc([N+](=O)[O-])cc12 | -17 | 0 | -10 | 15 | 45* | 1 | 60*
O=C(Nc1ccccn1)c1cc(-c2ccc(Cl)s2)nc2ccccc12 | -1 | / | 13 | 5 | 47* | 1 | ?
C[C@@H](O)C1NC(=O)[C@H](CCCCN)NC(=O)c2cc([N+](=O)[O-])cc(F)c2NCCCC[C@@H](C(N)=O)NC1=O (stereo not given in full) | 6 | 1 | -6 | 20 | 96* | 0 | 101*
CCn1c(CNC(=O)c2cccc(C)c2)nnc1SCC(=O)Nc1cccc(OC)c1 | -6 | 7 | -12 | 4 | 20 | / | /
CN(C)CCNc1oc(COc2ccc(Cl)cc2Cl)nc1C#N | -4 | -3 | 6 | 23 | 91* | -2 | 98*
C#CCOCCOCCOCCNc1nc(N2CCN(C(=O)[C@H]([C@@H](C)CC)n3cc([C@@H](N)CC(C)C)nn3)CC2)nc(N2CCN(C(=O)[C@H](Cc3ccc(O)cc3)n3cc([C@@H](N)C(C)CC)nn3)CC2)n1 (stereo not given in full) | -23 | -5 | 10 | -4 | 57* | 0 | 51*
Nc1nc(Cl)nc2ccc(Br)cc12 | -24 | -3 | -3 | -1 | 49* | -3 | ?
COC(=O)CSc1ncnc2scc(-c3ccccc3)c12 | -5 | -6 | -3 | 19 | 9 | / | /
COc1ccnc2c1c(=O)n(Cc1c(F)cccc1Cl)c(=O)n2C | -3 | -2 | 3 | 9 | 9 | / | /
CC(C)OC(=S)N/C(=N\S(=O)(=O)c1ccccc1)c1ccccc1 | 1 | 5 | -16 | -2 | 3 | / | /
Cn1c(=O)cc(SCC(=O)N2CCN(C3CCCCC3)CC2)c2ccccc21 | -6 | 0 | -2 | 2 | 66* | -2 | ?
COC1CCN(C(=O)c2ccc(OC3CCN(CCc4ccccc4)CC3)cc2)CC1 | 8 | 1 | 2 | 14 | -1 | / | /
C=CCn1c(=O)c(C(=O)Nc2ccccc2S(N)(=O)=O)c(O)c2ccccc21 | 10 | -13 | 8 | 10 | 46* | 2 | 10
CCNC(=S)N=Nc1c(O)[nH]c2ccc(C(C)C)cc12 | 9 | 0 | 5 | 7 | 90* | 1 | 88*
CC1CCC(C(C)C)C(OC(=O)COC(=O)c2ccc(N)cc2)C1 (stereo not given) | 3 | 7 | 1 | 4 | 8 | / | /
O=S1(=O)CC(N2CCOCC2)c2ccccc21 (stereo not given) | -4 | -9 | -14 | -6 | 4 | / | /
O=C(CSc1nc2ccccc2c(=O)n1Cc1ccccc1)NCc1ccco1 | -9 | 8 | -12 | 1 | 6 | / | /
Cn1c(=O)c2c([nH]c(=O)n2C)n(Cc2ccccc2)c1=O | 0 | 0 | -15 | 6 | 0 | / | /
COc1ccc(/C=C2\C(=O)ON=C2c2ccccc2)cc1 | 1 | 11 | -1 | -6 | -2 | / | /
O=C(NNc1nc(Nc2ccccc2)nc(N2CCOCC2)n1)Nc1ccc(Cl)cc1 | 0 | -1 | 28 | -5 | -1 | / | /
Cc1cc(=O)n2[nH]c(N)c(N=Nc3ccccc3)c2n1 | 11 | 1 | / | 13 | / | / | /
O=C(CSc1nnc(C23CC4CC(CC(C4)C2)C3)o1)Nc1ccc(N2CCOCC2)c(Cl)c1 | 10 | -7 | 25 | 6 | -9 | / | /
O=C(NCc1ccc2c(c1)OCO2)C1CCN(S(=O)(=O)N2CCOCC2)CC1 | -2 | 8 | 3 | -14 | 11 | / | /
CCCCn1c(SCC(=O)Nc2cc(C)[nH]n2)nc2ccsc2c1=O | 3 | 5 | -13 | 3 | 50* | -2 | 53*
c1ccc(Cn2nnnc2C(c2cccnc2)N2CCN(c3ccccc3)CC2)cc1 (stereo not given) | 0 | 1 | -1 | 2 | -12 | / | /
SMILES | ZTA counter | EBNA-1 inh | Apaf-1 inh | PREPL inhibitor | UBC13 polyUb | Casp3 counter | UBC13 confirm
CCN1CCCC1CNCc1ccc(OCc2ccc(Cl)nc2)c(OC)c1 (stereo not given) | 9 | 8 | -15 | 4 | 16 | / | /
Cc1ccc(S(=O)(=O)NCC(=O)OCC(=O)Nc2cccc(S(=O)(=O)NC3=NCCCCC3)c2)cc1C | 3 | 3 | -4 | -8 | 0 | / | /
CN(CC(=O)Nc1ccc(OC(F)(F)F)cc1)C(=O)c1ccc(N2CCCC2=O)cc1 | 19 | / | 3 | 3 | 0 | / | /
Cc1cc(Cl)ccc1Oc1nc(-c2ccccc2)ncc1S(C)(=O)=O | 2 | 9 | 6 | 9 | 1 | / | /
NC(=S)N=Nc1c(O)n(CCCl)c2ccccc12 | -1 | -6 | 2 | -1 | 90* | -4 | 85*
O=C(COC(=O)c1cc(Cl)ccc1O)NC(=O)NCc1ccccc1 | 15 | / | 9 | 6 | 50* | -3 | ?
COc1ccc(NC(=O)C2CCCN(c3c4c(nc5ncnn35)CCC4)C2)cc1OC (stereo not given) | -13 | 2 | -6 | 10 | -19 | / | /
COc1cc(C(=O)Nc2cccc(S(=O)(=O)N3CCCC3)c2)cc(OC)c1C | 6 | 2 | -6 | -13 | 75* | 0 | 70*
O=[N+]([O-])c1c(-c2cn[nH]c2)n[nH]c1-c1cn[nH]c1 | 0 | 2 | -11 | 1 | 56* | 4 | 53*
CCN(CC)CCCNC(=O)c1cc2c(-c3cccc(OC)c3)nn(C)c2s1 | 2 | 2 | 8 | -5 | 33 | / | /
CCN(CC)S(=O)(=O)c1ccc(C(=O)NNC(=O)C2CCN(S(=O)(=O)c3ccc(Cl)cc3)CC2)cc1 | 10 | -1 | 5 | -3 | 78* | 0 | 77*
CN1CCN(C(=O)CCN2C(=O)/C(=C/c3ccccc3Cl)SC2=S)CC1 | -2 | -9 | 1 | -34 | 69* | -3 | 87*
O=C1OC[C@H]2CCCN2C(=O)[C@@H](CC(=O)N(CCO)Cc2ccccc2)C/C=C\CC[C@@H]1Cc1ccc(F)cc1 | / | / | 12 | 27 | 11 | / | /
CC(C)NC(=O)c1ccc(NC(=O)CC2SC(N3CCCC3)=NC2=O)cc1 (stereo not given) | 9 | / | -6 | 2 | 7 | / | /
O=C1C2C3C=CC(C4CC34)C2C(=O)N1CCCCN1CCN(c2ccc(F)cc2)CC1 (stereo not given) | 6 | -2 | 10 | 18 | 54* | -1 | 4
